Assay results as given in ChEMBL document CHEMBL1799931, “Synthesis, evaluation and metabolic studies of radiotracers containing a 4-(4-[18F]-fluorobenzyl)piperidin-1-yl moiety for the PET imaging of NR2B NMDA receptors” (Eur J Med Chem, 2011).

Legend:
[1] = target: T1, Glutamate NMDA receptor; GRIN1/GRIN2B (Homo sapiens, UniProt Q05586+Q13224); assay: Antagonist activity against NR1a/NR2B receptor transfected in human HEK293 cells assessed as inhibition of NMDA-induced Ca2+ influx; type: functional, cell-based
T1 sequence (Q13224 whole entry, other chains not shown): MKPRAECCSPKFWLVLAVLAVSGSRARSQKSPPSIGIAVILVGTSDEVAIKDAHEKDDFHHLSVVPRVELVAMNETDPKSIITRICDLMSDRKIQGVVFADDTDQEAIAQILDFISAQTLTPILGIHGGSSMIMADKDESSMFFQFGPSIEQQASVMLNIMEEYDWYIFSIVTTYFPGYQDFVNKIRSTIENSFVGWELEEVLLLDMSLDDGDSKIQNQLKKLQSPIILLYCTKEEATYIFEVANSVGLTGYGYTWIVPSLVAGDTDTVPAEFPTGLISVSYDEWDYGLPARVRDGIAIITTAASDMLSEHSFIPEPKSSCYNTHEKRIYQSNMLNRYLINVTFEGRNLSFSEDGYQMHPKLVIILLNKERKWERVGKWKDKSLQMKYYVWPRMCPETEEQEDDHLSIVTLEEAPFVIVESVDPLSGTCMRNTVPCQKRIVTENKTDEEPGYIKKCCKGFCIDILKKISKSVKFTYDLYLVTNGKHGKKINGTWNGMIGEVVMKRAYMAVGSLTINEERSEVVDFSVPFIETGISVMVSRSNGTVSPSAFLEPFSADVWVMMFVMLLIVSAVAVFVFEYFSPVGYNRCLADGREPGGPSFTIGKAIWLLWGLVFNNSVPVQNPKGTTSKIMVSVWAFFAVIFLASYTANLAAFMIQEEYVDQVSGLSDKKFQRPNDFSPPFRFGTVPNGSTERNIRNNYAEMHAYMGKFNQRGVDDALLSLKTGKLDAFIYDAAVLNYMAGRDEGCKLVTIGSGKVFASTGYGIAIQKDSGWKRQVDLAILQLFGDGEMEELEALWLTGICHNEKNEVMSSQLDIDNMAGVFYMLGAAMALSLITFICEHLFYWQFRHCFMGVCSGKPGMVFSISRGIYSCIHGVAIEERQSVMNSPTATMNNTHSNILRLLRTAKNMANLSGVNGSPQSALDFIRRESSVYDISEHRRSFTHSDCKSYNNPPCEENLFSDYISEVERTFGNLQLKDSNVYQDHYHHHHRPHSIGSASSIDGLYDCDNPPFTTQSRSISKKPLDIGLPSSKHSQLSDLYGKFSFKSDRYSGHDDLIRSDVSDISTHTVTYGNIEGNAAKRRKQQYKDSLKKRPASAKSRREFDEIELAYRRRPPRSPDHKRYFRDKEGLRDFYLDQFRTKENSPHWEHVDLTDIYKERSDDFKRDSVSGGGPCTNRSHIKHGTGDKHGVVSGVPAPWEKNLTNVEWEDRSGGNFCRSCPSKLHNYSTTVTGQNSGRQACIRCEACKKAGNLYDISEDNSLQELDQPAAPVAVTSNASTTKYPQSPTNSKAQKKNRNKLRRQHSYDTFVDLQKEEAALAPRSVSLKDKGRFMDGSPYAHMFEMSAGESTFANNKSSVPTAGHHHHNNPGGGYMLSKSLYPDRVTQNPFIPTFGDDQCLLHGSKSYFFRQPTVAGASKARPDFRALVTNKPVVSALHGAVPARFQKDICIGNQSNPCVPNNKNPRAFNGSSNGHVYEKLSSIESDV

[2] = target: T1, Glutamate NMDA receptor; GRIN1/GRIN2B; assay: Antagonist activity at human NR1a/NR2B receptor expressed in mouse fibroblast LMTK cells assessed as inhibition of Glu/Gly induced Ca2+ influx; type: functional, cell-based
Mus musculus = assay: Analgesic activity in po dosed mouse assessed as licking behavior measured after 20 to 25 mins by formalin test; type: functional, organism-based
[3] = target: T1, Glutamate NMDA receptor; GRIN1/GRIN2B; assay: Displacement of [3H]-Ro-256981 from recombinant NR1/NR2B receptor; type: protein-complex assay
Liver = assay: Metabolic stability of the compound in rat liver homogenate after 30 mins; type: ADME, tissue-based; conditions: tissue homogenate, 0.5 h
How it was run: (§1)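 Rat plasma or liver homogenate (0.450 mL) spiked with ligand at 5-200 mg/L. Samples were deproteinized with acetonitrile immediately or after 30 min at 37 °C, then analysed by HPLC in triplicate injections.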

Plasma [4] = assay: Metabolic stability of the compound in rat plasma after 30 mins; type: ADME, cell-free; conditions: 0.5 h; how it was run: as §1
[5] = target: Glutamate NMDA receptor; GRIN1/GRIN2A (Homo sapiens) (UniProt Q05586+Q12879); assay: Antagonist activity against NR1a/NR2A receptor transfected in human HEK293 cells assessed as inhibition of NMDA-induced Ca2+ influx at 10 uM; type: functional, cell-based
How it was run: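 HEK293 cells co-transfected 1:1 with NR1-1a plus NR2A-GFP or NR2B-GFP, D-APV (100 µM) after transfection, used at 24 h. Cells loaded with Fura-2/AM 45 min at 37 °C, then held in HBBSS with glycine, pH 7.45, at room temperature under perfusion. NMDA 100 µM for 30 s; ligands applied 60 s before and during.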

Plasma [6] = assay: Metabolic stability in Sprague-Dawley rat assessed as unmetabolized parent compound in plasma at 10 mg/kg, iv after 1 hr by MS/MS analysis; type: ADME, organism-based; set-up: dose 10 mg/kg, route intravenous; conditions: in vivo
How it was run: (§2)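 Two anesthetized male Sprague-Dawley rats got 10 mg/kg in sterile water by tail vein; two controls got sterile water at 1 mL/kg. Rats were kept awake 1 h, then decapitated. Plasma and urine went to LC-MS/MS, full scans compared with control.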

[7] = Metabolic stability in Sprague-Dawley rat assessed as unmetabolized parent compound in urine at 10 mg/kg, iv after 1 hr by MS/MS analysis; type: ADME, organism-based; set-up: dose 10 mg/kg, route intravenous; conditions: in vivo; how it was run: as §2

CS(=O)(=O)Nc1ccc2[nH]c(CN3CCC(Cc4ccc(F)cc4)CC3)nc2c1
IC50 [1]: 0.0577 µM

CS(=O)(=O)Nc1ccc2nc(CN3CCC(Cc4ccccc4)CC3)[nH]c2c1
IC50 [1]: 0.0503 µM | IC50 [2]: 0.0014 µM

Cc1ccc(CC2CCN(C(=O)C(=O)Nc3ccc4c(c3)CC(=O)N4)CC2)cc1
ED50 (Mus musculus): 0.5 mg/kg

O=C(Nc1ccc2nc(O)sc2c1)C(=O)N1CCC(Cc2ccccc2)CC1
ED50 (Mus musculus): 0.5 mg/kg

O=C(Nc1ccc2nc(O)oc2c1)C(=O)N1CCC(Cc2ccccc2)CC1
ED50 (Mus musculus; Mus musculus, po, read-out: ED50): 0.5 mg/kg | IC50 [3]: 0.004 µM

O=C(Nc1ccc2[nH]c(=O)oc2c1)C(=O)N1CCC(Cc2ccc(F)cc2)CC1 [RADIPRODIL]
IC50 [1]: 0.0699 µM | Stability (Liver): Stable | IC50 [3]: 0.006 µM | Stability (Plasma [4]): Stable

O=C1Cc2cc(NC(=O)C(=O)N3CCC(Cc4ccc(F)cc4)CC3)ccc2N1
IC50 [1]: 0.83 µM | inhibition [5]: 14.5%

O=C(Nc1ccc2[nH]c(=O)[nH]c2c1)C(=O)N1CCC(Cc2ccccc2)CC1
IC50 [3]: 0.008 µM

Fc1ccc(CC2CCNCC2)cc1
Stability (Plasma [6]): Unstable | Stability [7]: Unstable
